In ChEMBL document CHEMBL4513216, “Probing the Open Global Health Chemical Diversity Library for Multistage-Active Starting Points for Next-Generation Antimalarials” (ACS Infect Dis, 2020):

Test: Toxicity liver stage against HepG2, at 10uM
Format: cell-based
Design: test concentration 10 uM, cell line HepG2-A16-CD81EGFP
Conditions: human, HepG2-A16-CD81EGFP cells; read-out: INHIBITION
Summary of the method: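 Uninfected HepG2-A16-CD81EGFP cells, 3 × 10^3 per well, 1536-well, plated on prespotted compound at 10 μM final, parasite-free screening media added to match infected plates; puromycin 10 μM positive, DMSO 0.5% negative; run in parallel with 48 h PbLuc assay at 37 °C, 5% CO2; viability by CellTiter-Glo luminescence, normalized to controls.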

| Structure (SMILES) | cytotoxicity at 10 µM |
| --- | --- |
| CC(C)(C)C(=O)N[C@H]1C[C@@H](Cc2cc(CN3CCOCC3)on2)C1(C)C | -7.15% |
| O=C(O)CCCNC(=O)N1CCc2c([nH]c3ccc(Cl)cc23)C1 | 8.13% |
| COc1nn(C)cc1C(=O)NCC(=O)NCc1ccccn1 | -3.56% |
| O=C(CN1C(=O)CCC1=O)N1CCC(CSCc2ccco2)CC1 | -8% |
| O[C@H]1CCN(CC2CCOC2)[C@H]1Cc1ccncc1 (some centres not stated) | -2.32% |
| CCOCc1ncn2c1CN(C(=O)Nc1ccc(CC)cc1)CC2 | 5.96% |
| O=C([C@@H]1C[C@@H]2CCN(C3CCOCC3)C[C@H]2O1)N1CCCC1 | 4.5% |
| O=C([C@@H]1C[C@@H]2CCN(C3CCOCC3)C[C@@H]2O1)N1CCOCC1 | 7.34% |
| COc1ccc(S(=O)(=O)N2CCn3cnc(COCC4CC4)c3C2)cc1 | -0.262% |
| CC(C)(C)C(=O)N1C[C@@H]2COC[C@]2(c2nnc(C3CC3)o2)C1 | -2.47% |
| CC(C)NC(=O)C(NC(=O)N1CCN(c2ccc(Cl)cc2)CC1)C(C)C (configuration not stated) | 5.69% |
| CCNC(=O)c1ccc2c(c1)nc1n2CCN(Cc2ccco2)C1 | -5.64% |
| COc1cc(-c2n[nH]c(CN)n2)cc(OC)c1OC | 2.45% |
| OC1CCCOC12CCN(CCCOc1ccccc1F)CC2 (configuration not stated) | 3.4% |
| Cc1nc(-c2c(C)noc2C)cc(C2CCN(S(=O)(=O)N(C)C)CC2)n1 | 4.62% |
| CC(=O)N1CCCC1c1nccnc1NCc1cccnc1 (configuration not stated) | -6.72% |
| Cc1ccc2[nH]c(C3CCN(CC(N)=O)CC3)nc2c1 | 3.23% |
| COc1cccc(-c2cc(C3CCCNC3)ccn2)c1 (configuration not stated) | 0.207% |
| COc1ccc([C@@H]2CN(C(=O)c3cscn3)C[C@H]2C(=O)O)cc1 | -18.2% |
| CC(=O)N1CC(c2ccnc(Nc3ccc(C)cn3)n2)C1 | -31.1% |
| CCN(Cc1ccncc1)CC1(O)CCN(C(=O)c2cccc(C)c2)C1 (configuration not stated) | -25.1% |

| Structure (SMILES) | cytotoxicity at 10 µM |
| --- | --- |
| Nc1nccnc1C1CN(C(=O)c2cnccn2)CCO1 (configuration not stated) | -9.17% |
| Cc1c[nH]nc1C1CCN(S(=O)(=O)N(C)C)C1 (configuration not stated) | -13% |
| Cc1csc(Nc2nccnc2C2CCCN2S(C)(=O)=O)n1 (configuration not stated) | -3.69% |
| Cc1noc(C)c1CSCc1csc(CS(C)(=O)=O)n1 | -17% |
| Cc1nnc(CN(C)CC(=O)NCCc2ccc(F)cc2)n1C | 2.25% |
| Cc1ccc(N2N=C(C(=O)N(C)Cc3ccco3)NCC2=O)cc1 | 6.27% |
| CCOC(=O)c1ccc(S(=O)(=O)NCC(CC)N2CCCC2)cc1 (configuration not stated) | -7.4% |
| NC(=O)CC1CCCN(C(=O)NCC2(c3cccs3)CCCC2)C1 (configuration not stated) | 1.9% |
| Cc1noc(C2CCCN(Cn3cc(Cl)cn3)C2)n1 (configuration not stated) | 2.42% |
| CC(NC(=O)N1CCCN(C)CC1)c1ccc2c(c1)OCCO2 (configuration not stated) | -6.36% |
| CC(C(=O)Nc1cccc(Cl)c1SC(F)F)S(C)(=O)=O (configuration not stated) | 0.685% |
| CC(C)OC(=O)N1CCC(Nc2ncc(Br)cn2)CC1 | -0.951% |
| COc1cccc(N2CCC(CNC(=O)CN3CSCC3=O)C2)c1 (configuration not stated) | 0.342% |
| CCOC(C)c1nc(CN2CCN(CC(F)F)CC2)cs1 (configuration not stated) | -8.94% |
| Cc1cnc(NC(=O)N2CCCCCC2)s1 | -2.81% |
| O=S(=O)(NCC1COc2ccccc2C1)N1CCCCCC1 (configuration not stated) | -0.138% |
| N#Cc1ccc(CN2C(=O)c3ccccc3CS2(=O)=O)cc1 | -4.17% |
| CCS(=O)(=O)N(C)C1CCN(c2cccc(F)c2C(C)=O)CC1 | 9.61% |
| Cc1cc(OC(F)F)c(C(=O)N2CCC(CN(C)C)CC2)s1 | 6.04% |
| NC(=O)CN(Cc1ccc(Br)cc1)C(=O)c1ccncc1 | 4.16% |
| c1csc(C2(NCc3csc(C4CC4)n3)CCCC2)n1 | -3.75% |

| Structure (SMILES) | cytotoxicity at 10 µM |
| --- | --- |
| CC(C)C(C)N1Cc2cccc(NCC(=O)N(C)C)c2C1 (configuration not stated) | 8% |
| COC(=O)c1cccc(S(=O)(=O)NC(=O)c2cccc(OC)c2OC)c1 | 12.2% |
| O=C(COCc1ccccc1Cl)N1CCN(c2cnccn2)CC1 | 7.57% |
| CCCNC(=O)Nc1cccc2c1CCN(S(C)(=O)=O)C2 | -7.92% |
| CNC(=O)Cc1ccc(NC(=O)NC(C)C(C)C)cc1 (configuration not stated) | -4.69% |
| Cc1csc2ncc(-c3ccnc(NC4CCOCC4)n3)c(=O)n12 | -4.36% |
| Cc1ccc(C2(CN(C)Cc3c(C)nn(C)c3C)CCNCC2)nc1 | -0.44% |
| O=C(C1CCS(=O)(=O)CC1)N1CCC(c2ccc(F)cc2)C1 (configuration not stated) | -60.1% |
| Cc1noc(C(C)N(C)CC(=O)NCCc2ccc(Cl)cc2)n1 (configuration not stated) | 10.3% |
| COCc1cc(N2CCN(C3CCCCC3)CC2)n2nccc2n1 | 3.59% |
| O=c1[nH]c(COc2ccc(Cl)cc2)nc2c1CCNC2 | 6.6% |
| CC(O)c1cccc(N2CCC3(CCC(=O)N(C4CCCC4)C3)CC2)n1 (configuration not stated) | -3.56% |
| CCN1CCCC2(CCN(Cc3nnc(C4CC4)o3)C2)C1=O (configuration not stated) | 1.56% |
| OCC1CCCCN1CCn1ccnc1-c1ccc2c(c1)OCCO2 (configuration not stated) | -3.65% |
| Cc1ccc2cc(CN(C)Cc3ncc[nH]3)c(=O)[nH]c2c1 | 1.75% |
| Cc1nc(C2CCCNC2)cc(N(C)CCc2cn[nH]c2)n1 (configuration not stated) | -9.91% |
| CN(C)CCN(C)C(=O)c1cn(CC2CCCCC2)nn1 | -3.61% |
| CN(C)c1ncnc2c1CCN(C(=O)c1sccc1S(N)(=O)=O)C2 | 0.192% |
| Cc1nc(N2CCCN(c3ncccn3)CC2)c2cnn(C)c2n1 | 0.977% |
| COc1ccc(F)cc1C(=O)N1CCC2(CCC(=O)N(C(C)C)C2)CC1 | -4.75% |
| COc1cc(CNCC(O)c2ccccc2F)cc2c1OCO2 (configuration not stated) | -5.53% |

| Structure (SMILES) | cytotoxicity at 10 µM |
| --- | --- |
| C=C(Br)CN(C)C1CCN(CCc2ccccn2)CC1 | 0.953% |
| Cc1n[nH]c(C)c1C1COCCN1C(=O)c1cc(F)ccc1F (configuration not stated) | -9.24% |
| CCc1nc(CN2CCN(C(=O)C3(C#N)CCCCC3)CC2)cs1 | -3.6% |
| Cc1cc(CN(C)C(=O)c2ccc(Cl)cc2N2CCCC2=O)no1 | -15.9% |
| CCn1cnnc1C1CCN(C(=O)c2cc3c(s2)CCOC3)CC1 | -6.37% |
| Cc1nccn1C1CCCN(C(=O)c2cnc[nH]2)C1 (configuration not stated) | -5.43% |
| CCN(CC(=O)NC1(C)CCS(=O)(=O)C1)Cc1ccc(OC)c(F)c1 (configuration not stated) | -9.44% |
| Cc1ccc(-c2nc(CN3CCn4c(C)nnc4C3)co2)cc1 | -8.03% |
| COc1ncccc1CNC(=O)NCCNS(C)(=O)=O | -14.4% |
| CCCC(=O)N(C)CC(=O)Nc1ccc(Br)cn1 | -15.5% |
| Cc1ccoc1C(=O)NC1CCN(Cc2ccccc2C#N)CC1 | -3.51% |
| COc1ccc(C(=O)N2CCCC(NC(=O)C(C)C)C2)c(O)c1 (configuration not stated) | 0.301% |
| CC(C)(C)c1noc(CN2CCCN(Cc3cccs3)CC2)n1 | -8.8% |
| COc1cc(CNC(=O)C2CC(=O)N(C(C)C)C2)ccn1 (configuration not stated) | -5.36% |
| CN(Cc1ccsc1)C(=O)Nc1ccc(S(=O)(=O)N(C)C)cc1 | 2.23% |
| CN(C)c1ncc2c(O)nc(C3CCNCC3)cc2n1 | 13.3% |
| COCC1CN(Cc2ccc(F)cc2)Cc2nnn(CC3CC3)c21 (configuration not stated) | 3.4% |
| O=C(NC1CCCC1)[C@H]1CC[C@@H]2[C@@H](CCN2c2ncc(F)cn2)O1 | 0.441% |
| CN1C(=O)C(c2ccccc2)CC12CCN(CCO)CC2 (configuration not stated) | 5.12% |
